Our source for the Tm and folding enthalpy values is the array DNA melting data of Ke et al. (doi:10.1101/2024.01.08.574731).

A short description of series [1]: melting temperature; fluorescence melt of hairpins on a sequencing array, two-state fit, raised by 9.35 °C to match UV melts. To be noted: sodium 0.088 M. The gist of the method:
(§1)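 Cy3 signals were normalised both to pre-quench Cy3 and to control constructs. They came from library hairpins carrying annealed Cy3 and quencher oligos on a sequenced MiSeq flow cell, imaged in 50 mM Na-HEPES pH 8.0, 25 mM NaCl, in 2.5 °C steps up to 60 °C. Bootstrapped two-state fits gave melting temperature and folding enthalpy, and four replicates were combined by inverse variance. Fitted temperatures were then raised by 9.35 °C to match UV melts.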

The nature of series [2]: folding enthalpy; higher = less favourable; fluorescence melt of hairpins on a sequencing array, two-state fit. To be noted: sodium 0.088 M. In a few lines:
as §1

For the sequence GCTGGCGAAAGCCGCAGC ((((((....)))..))), in series [1], the Tm stood at 52.4 °C. The folding enthalpy in series [2] was -12.9 kcal/mol.

Consider GCTAGGCGAAAGCCATGC ((..(((....)))..)), for which the Tm in series [1] was found to be 53.5 °C. In addition, the folding enthalpy in series [2] was -17.7 kcal/mol.

In the case of GGGAGCCCGAAAGGGCCC (((..(((....)))))), the Tm in series [1] was found to be 58.8 °C. For the same sequence, in series [2], the folding enthalpy was -10.7 kcal/mol.

As to GGCACTGGAAACAGTACC ((.((((....)))).)), the Tm in series [1] was determined as 43 °C. Besides, in series [2], the folding enthalpy was -33 kcal/mol.

Turning to GCATGCGGAAACGTATGC ((((.((....)).)))), the Tm in series [1] came out at 56.1 °C. Besides, in series [2], the folding enthalpy is -41.4 kcal/mol.

With GTGTAGCGAAAGCTGCAC (((.(((....))).))), the Tm in series [1] came out at 63.9 °C. Also, in series [2], the folding enthalpy is -36.6 kcal/mol.

For GTGTTTGAAAAAACAC ((((((....)))))), the Tm in series [1] was 52.9 °C. The folding enthalpy in series [2] is -38.4 kcal/mol.

With GATCGTTCTTACGATC ((((((....)))))), the Tm in series [1] is 56.3 °C. In addition, in series [2], the folding enthalpy is -40.6 kcal/mol.

Consider GCTCACGAAAGTGGCAGC ((((((....)))..))), for which the Tm in series [1] turned out to be 44.6 °C. Also, the folding enthalpy in series [2] was -14.7 kcal/mol.

Consider GATAGCGGAAACACTATC (((((.(....).))))), for which, in series [1], the Tm stood at 36.5 °C. Further, the folding enthalpy in series [2] is -27.6 kcal/mol.

For the sequence GGAAAGCGAAAGCTATCC (((.(((....))).))), the Tm in series [1] came out at 47.2 °C. For the same sequence, the folding enthalpy in series [2] is -25.2 kcal/mol.

GGAGTCGGAAACGGCTCC ((((.((....)).)))): the Tm in series [1] was found to be 61 °C. Besides, the folding enthalpy in series [2] was -45.8 kcal/mol.

Consider GGTTGGGGAAACCCAGCC ((.((((....)))).)), for which, in series [1], the Tm worked out at 53.7 °C. Besides, the folding enthalpy in series [2] was -42.9 kcal/mol.

As for GATCTAAGCTTAGATC ((((((....)))))), in series [1], the Tm is 47.5 °C. Also, the folding enthalpy in series [2] was -53.5 kcal/mol.

As for GTCTGCGAAAGCAGCGAC ((((((....)))..))), in series [1], the Tm came out at 60.6 °C. Further, in series [2], the folding enthalpy was -12.5 kcal/mol.

Consider GCTTTCCGAAAGGAAGC (((.(((....)))))), for which, in series [1], the Tm is 52.3 °C. Also, in series [2], the folding enthalpy was -21.1 kcal/mol.

Take GGACACGAAAGTGTTTCC ((((((....)))..))): the Tm in series [1] was 38 °C. Moreover, the folding enthalpy in series [2] is -11.5 kcal/mol.

In the case of GCATAGGGAAACTTATGC (((((.(....).))))), the Tm in series [1] is 41.6 °C. The folding enthalpy in series [2] was -29.2 kcal/mol.

As for GGGCGCGAAAGCGCACCC ((((((....)))..))), the Tm in series [1] was determined as 66.3 °C. For the same sequence, the folding enthalpy in series [2] is -9.21 kcal/mol.

Regarding GATCGGGTTCCGATC ((((((...)))))), the Tm in series [1] worked out at 56.8 °C. The folding enthalpy in series [2] is -39.1 kcal/mol.

In the case of GCTCGAACGAAAGTTAGC (((..(((....)))))), in series [1], the Tm turned out to be 31.5 °C. The folding enthalpy in series [2] is -12.1 kcal/mol.

On to GACCACGGAAACGTGACC (..((((....))))..), for which the Tm in series [1] worked out at 29.2 °C. Also, in series [2], the folding enthalpy was -8.43 kcal/mol.

As for GGGATTTCGAAAGAACCC (((..(((....)))))), the Tm in series [1] amounted to 30.3 °C. Also, the folding enthalpy in series [2] is -22.6 kcal/mol.

In the case of GGATGTGGAAACGTATCC ((((..(....)..)))), the Tm in series [1] is 35.1 °C. For the same sequence, in series [2], the folding enthalpy was -22.3 kcal/mol.

CGGCTTCGGAAACGACCG (((..(((....)))))): the Tm in series [1] was found to be 37.9 °C. In addition, in series [2], the folding enthalpy was -18.2 kcal/mol.

For the sequence GGACACGAAAGTGTCTCC ((((((....)))..))), the Tm in series [1] is 53.8 °C. For the same sequence, the folding enthalpy in series [2] is -9.39 kcal/mol.

For GCTGCCGGAAACGACAGC ((((.((....)).)))), the Tm in series [1] is 55.2 °C. Further, the folding enthalpy in series [2] is -45.7 kcal/mol.

For the sequence GTTCGTCGAAAGACAAAC (((.(((....))).))), in series [1], the Tm worked out at 41.2 °C. Also, the folding enthalpy in series [2] is -16.6 kcal/mol.

Turning to GCTCCCACGAAAGTGAGC (((..(((....)))))), in series [1], the Tm worked out at 40.2 °C. In series [2], the folding enthalpy is -17.1 kcal/mol.

On to GCCACGCGAAAGCATTGC ((.(.((....)).).)), for which, in series [1], the Tm stood at 28.7 °C. Moreover, the folding enthalpy in series [2] is -11.6 kcal/mol.

For GCCAATCCGAAAGGAGGC (((..(((....)))))), the Tm in series [1] was determined as 47 °C. The folding enthalpy in series [2] is -22.2 kcal/mol.

For GCTAAGCGAAAGCGGAGC (((..((....))..))), the Tm in series [1] is 57.2 °C. Besides, in series [2], the folding enthalpy is -20.3 kcal/mol.

In the case of GATCAATAATTTGATC ((((((....)))))), the Tm in series [1] turned out to be 43.2 °C. Besides, the folding enthalpy in series [2] was -34.8 kcal/mol.

As for GAAGATGAAAATCTTC ((((((....)))))), in series [1], the Tm amounted to 48.4 °C. The folding enthalpy in series [2] was -28.1 kcal/mol.

Turning to GATCCGTGCCGGATC ((((((...)))))), in series [1], the Tm came out at 57.9 °C. Besides, the folding enthalpy in series [2] was -44.5 kcal/mol.

Turning to GTGGTACGAAAGTACAC (((.(((....)))))), the Tm in series [1] was 49.7 °C. In series [2], the folding enthalpy was -15 kcal/mol.

For the sequence TGCCAGAAATGGCA (((((....))))), in series [1], the Tm was found to be 55.1 °C. For the same sequence, in series [2], the folding enthalpy was -16.5 kcal/mol.
